# Assay outcomes as filed in PubChem BioAssay.
# Lipid droplet: inhibitors of hepatocyte lipid droplet formation, primary screen, imaging, high-throughput imaging, BODIPY stain; AML12 mouse hepatocytes, oleate lipid droplets; inhibition, % at 6.5 µM; 240,000 compounds, 0.4% hits;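 active = lipid droplet intensity inhibited by at least 50%, with more than 500 cells counted; inconclusive = wells with under 300 cells, treated as cytotoxic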
#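 System: AML12 hepatocytes (mouse). Probe or stimulus: oleic acid at 100 µM to induce lipid droplet formation. Times: overnight treatment with compound plus oleate. Detection: Image-based BODIPY and DAPI two-channel analysis. Evaluation: percent inhibition of filter-corrected integrated lipid droplet intensity per well.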
# aSyn 5UTR inh: MLPCN primary screen, SNCA 5' untranslated region | 300,000 compounds, 0.82% hits | inhibition, % (tested at 7.5 µM) | alpha-synuclein 5'UTR reporter, inhibitor activity; in the data active = inhibition above about 60%; inconclusive = no clear call, values can overlap the other calls;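 note: H4 neuroglioblastoma cells stably carrying SNCA 5'UTR luciferase fusion; 0% = DMSO wells and 100% = positive control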
# H9c2 TAG inh: inhibitors of triacylglycerol accumulation, primary screen, cell-based, uHTS, fluorescence, H9c2. H9c2 cells, Nile Red lipid (TAG) fluorescence; cells loaded with 200 µM oleic acid. inhibition, % at 12.5 µM. 230,000 compounds, 0.66% hits;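 active = pattern-corrected inhibition of lipid staining of at least 50% with the nuclear-stain viability signal not falling by more than 50%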;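 note: 0% = DMSO wells and 100% = triacsin C control wells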
# 697 NFkB inh: inhibitors of PMA/ionomycin-induced NF-kB reporter, 697 cells, primary screen, B-cell NF-kB inhibitor project, cell-based, luminescence, uHTS; AID 435022, 2010; 330,000 compounds, 0.33% hits; 697 B-cell NF-kB luciferase reporter, 16 h; inhibition, % at 4 µM; in the data active = inhibition above about 35%
# APP transl inh: inhibitors of APP translation via 5'UTR reporter, primary screen, APP 5'UTR luciferase, SH-SY5Y cells; 190,000 compounds, 0.82% hits; inhibition, % at 2 µM; AID 1285, 2008; SH-SY5Y APP 5'UTR-luciferase reporter, luminescence;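 active = inhibition above a set limit, derived from the sample mean plus 3 SD, cut at about 45% in these data; inconclusive = one replicate passes the limit while the other fails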
# Jurkat NFkB inh: inhibitors of induced NF-kB luciferase reporter, primary screen, TCR NF-kB activation inhibitor project, cell-based, luminescence, uHTS | Jurkat, PMA/ionomycin-induced NF-kB luciferase reporter | inhibition, % at 4 µM | 330,000 compounds, 0.53% hits; in the data active = inhibition above about 50%
# Jurkat NFkB conf: PMA/ionomycin-induced NF-kB reporter inhibitors, Jurkat retest, confirmation, T-cell NF-kB inhibitor project, cell-based, luminescence, single concentration | shares compounds with Jurkat NFkB inh | Jurkat NF-kB luciferase, 16 h | inhibition, % at 4 µM | 2,700 compounds, 27% hits;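 active = inhibition reaching about 45% at 4 µM in either replicate, limit read from the data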;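 note: plate controls were PMA/ionomycin stimulated DMSO wells for no effect and unstimulated DMSO wells for full effect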
# Starred values were filed as active, the others as inactive; ? = inconclusive; nt = no result given. Hits are enriched below; roughly 1.9% of the tested compounds scored in any of these assays.
SMILES,Lipid droplet,aSyn 5UTR inh,H9c2 TAG inh,697 NFkB inh,APP transl inh,Jurkat NFkB inh,Jurkat NFkB conf
COc1ccc([C@H]2C[C@H](n3cc(-c4ccc(F)cc4)nn3)[C@@H](O)CN2Cc2cccs2)cc1,nt,nt,-8,nt,nt,nt,nt
CC1C/C(=C/c2ccccn2)C(=O)/C(=C/c2ccccn2)C1 (stereo unspecified),?,89*,78,-76,98*,91*,28
CCOC(=O)c1sc(=NC(=O)c2ccc(Cl)s2)n(C)c1C,2,-194,-8,-153,-146,-206,-83
Cc1sc(NC(=O)c2ccco2)nc1-c1ccccc1,-4,-95,-12,-221,-170,-163,-94
CCn1c(O)c(/C=C/C=C/C=Nc2ccccc2)sc1=S,15,-27,-7,11,-4,-19,nt
O=C(Nc1nccs1)c1ccc2ccccc2c1,nt,-114,-10,-158,nt,-159,-106
O=C(Nc1ccon1)c1cc2c(s1)CCCC2,2,-113,nt,-13,-164,-157,-84
COc1ccc(S(=O)(=O)N2CCCC2CNC(=O)C(=O)NCCc2ccccc2)cc1 (stereo unspecified),nt,-48,19,-32,nt,54*,29
N#CC1=C(N)OC2=C(CCc3ccccc32)C1c1ccccc1 (stereo unspecified),101*,70*,nt,-37,96*,76*,8
OCCCN=c1cc(-c2ccccc2)oc2ccc(Cl)cc12,-20,-440,16,-34,-35,-60,nt
C=CCn1c(SCC(=O)c2ccc(Cl)cc2)nnc1-c1ccc2c(c1)OCO2,36,-7,nt,-10,-1,0,nt
Cc1ccc(NC(=O)CSc2nnc(-c3n[nH]c4ccccc34)n2-c2ccccc2)c(C)c1,0,11,nt,28,15,21,nt
CCOc1cc(C2C(C#N)=C(N)OC(C)=C2C(C)=O)cc(Br)c1O (stereo unspecified),-3,13,nt,-11,-2,-3,nt
COc1ccc(NS(=O)(=O)c2cc(NC(=O)c3ccco3)ccc2N2CCCC2)cc1,-35,-9,nt,-112,1,62*,8
CC(C)n1cc(/C=C2\NC(=O)N(c3cccc(Cl)c3)C2=O)c2ccccc21,12,6,nt,18,5,11,nt
CCc1ccccc1NC(=O)Cn1nnc(C(=O)NCc2cccs2)c1N,23,-8,11,-13,4,51*,24
CCC1CCCCN1CCCNC(=O)C1CCN(Cc2nc(-c3ccc(Cl)cc3)oc2C)CC1 (stereo unspecified),-33,13,nt,7,nt,56*,-5
O=C(NNC(=O)c1ccncc1)Nc1ccc(N=Nc2ccccc2)cc1,nt,nt,8,nt,nt,nt,nt
O=C(N/N=C\c1cccc(Cl)c1)c1n[nH]c2c1CCCC2,28,-152,7,-192,-156,-152,-63
O=C(CN1CCC(O)(c2ccc3c(c2)OCO3)CC1)OC1CCCCC1,-7,-5,nt,8,-16,-1,nt
COc1cc(C2C(C#N)=C(N)Oc3cc(N(C)C)ccc32)cc2c1OCO2 (stereo unspecified),nt,59,nt,-107,97*,67*,48*
O=S(=O)(NCC1CCCO1)c1cc(Cl)ccc1Cl (stereo unspecified),-17,16,nt,14,-24,9,nt
COc1ccc(C(=O)Nc2nc3cc4c(cc3s2)OCO4)c(OC)c1,0,-98,-1,-179,nt,-174,-83
C=C(C)Cn1c(-c2ccccc2)nc2ccccc21,-9,9,-6,1,2,0,nt
COC(=O)c1cccc(OCC(O)Cn2ccnc2)c1 (stereo unspecified),nt,10,3,0,-4,-16,nt
SMILES,Lipid droplet,aSyn 5UTR inh,H9c2 TAG inh,697 NFkB inh,APP transl inh,Jurkat NFkB inh,Jurkat NFkB conf
CC(C)c1ccc(-n2nc3ccc(N)cc3n2)cc1,25,21,12,-95,-117,-169,-41
CC(C)CCn1c(=O)c2ccccc2n2c(CN3CCOCC3)nnc12,-1,-2,16,-5,-31,0,nt
NNC(=O)CCCCCCCCCCOCCCCO,-1,-11,8,26,nt,2,nt
COc1ccccc1N1CCN(C(=O)c2ccc3[nH]c(C)c(C)c3c2)CC1,-12,72*,nt,8,nt,54*,17
O=C(c1cccc(S(=O)(=O)Nc2ccccc2F)c1)N1CCN(c2ccccc2F)CC1,0,-7,-9,-12,-12,-1,nt
CCOc1ccc(NC(=O)CSc2nnc(Cn3c(=O)sc4ccccc43)n2C)cc1,25,nt,-21,7,-1,4,nt
O=C(O)c1ccc(-c2ccc(-c3ccccc3)cc2)s1,-2,64*,nt,-73,nt,61*,46
CCCc1cc(-c2nc(N)ncc2-c2csc(C)n2)c(O)cc1OC,6,23,nt,-11,5,10,nt
COc1cc2c(cc1OC)C(C)N(C(=O)c1cc(C)on1)CC2 (stereo unspecified),-124,97*,38,21,nt,64*,51*
O=C(O)c1ccc(Oc2ccc([N+](=O)[O-])cc2)c([N+](=O)[O-])c1,nt,nt,-11,nt,nt,nt,nt
CCOc1ccccc1CN(CCc1ccc2c(c1)OCO2)Cc1ccccn1,nt,-22,nt,19,1,0,nt
COc1ccc(C2C(C(=O)Nc3cc(OC)c(OC)c(OC)c3)c3ccccc3C(=O)N2C)cc1 (stereo unspecified),-116,98*,40,-70,69*,75*,22
Nc1nc2nc(-c3ccccc3)cc(C(F)(F)F)c2s1,-1,12,nt,-8,nt,-4,nt
COc1cc2ccccc2cc1C(=O)NC1CCC(C)CC1 (stereo unspecified),nt,nt,-5,-59,nt,95*,-47
CCC(=O)Nc1ccc(OCc2nc3ccccc3s2)cc1,15,-125,-8,-214,-216,-150,-93
